As usually defined, the IC50 is the concentration needed to halve the response being measured.

The source made the active and inactive calls. The calls are words filed in the database; no cut-off is given here.

Activity and IC50 data for 4 molecules are collected here from ChEMBL document CHEMBL3580613, “First enantiospecific syntheses of marine merosesquiterpenes neopetrosiquinones a and B: evaluation of biological activity” (J Nat Prod, 2015).

Test [1] concerns MCF7. The test can be described thus: Induction of cell cycle arrest in 24 hrs serum-starved human MCF7 cells assessed as accumulation at G0-G1 phase at 2 times antiproliferative IC50 incubated for 24 hrs by propidium iodide staining based flow cytometry (reference value: 51 +/- 0.9%). The class given is functional. Background: Flow cytometry measures light scatter and fluorescence of single cells or particles in a stream.

Test [2] has as its system A549. The test can be described thus: Induction of cell cycle arrest in 24 hrs serum-starved human A549 cells assessed as accumulation at G0-G1 phase at antiproliferative IC50 incubated for 24 hrs by propidium iodide staining based flow cytometry (reference value: 62 +/- 1%). The class given is functional.
Test [3] has as its system MCF7. The test can be described thus: Induction of cell cycle arrest in 24 hrs serum-starved human MCF7 cells assessed as accumulation at S phase at antiproliferative IC50 incubated for 24 hrs by propidium iodide staining based flow cytometry (reference value: 17 +/- 0.8%). The class given is functional.
The subject of test [4] is T84. The test can be described thus: Antiproliferative activity against human T84 cells incubated for 3 days by sulforhodamine B assay. Particulars: T84, 72 h. The class given is functional, cell-based. The gist of the method:
(§1)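 Cells in DMEM with 10% heat-inactivated FBS, penicillin–streptomycin and 2 mM L-glutamine at 37 °C, 5% CO2. Seeded at 5 × 10^3 cells/cm2 in quadruplicate. After 24 h, exposed to increasing compound concentrations for 3 days. Fixed with cold 10% TCA, stained with 0.4% sulforhodamine in 1% acetic acid, dye solubilized in 10 mM Tris-base pH 10.5, OD read at 492 nm. IC50 by linear interpolation on semilog dose–response curve. Mean ± SEM of four independent determinations.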

Test [5] concerns A549. The test can be described thus: Induction of apoptosis in 24 hrs serum-starved human A549 cells assessed as accumulation at subG1 phase at 2 times antiproliferative IC50 incubated for 24 hrs by propidium iodide staining based flow cytometry (reference value: 3.5 +/- 1.1%). Format: functional.
For test [6], the system named is A549. The test can be described thus: Antiproliferative activity against human A549 cells incubated for 3 days by sulforhodamine B assay. Format: functional, cell-based. The note with it: A549, 72 h. The gist of the method: as §1
The subject of test [7] is MCF7. The test can be described thus: Induction of cell cycle arrest in 24 hrs serum-starved human MCF7 cells assessed as accumulation at G2-M phase at 2 times antiproliferative IC50 incubated for 24 hrs by propidium iodide staining based flow cytometry (reference value: 28 +/- 0.3%). The class given is functional.
Test [8] has as its system T84. The test can be described thus: Induction of cell cycle arrest in 24 hrs serum-starved human T84 cells assessed as accumulation at G2-M phase at antiproliferative IC50 incubated for 24 hrs by propidium iodide staining based flow cytometry (reference value: 18 +/- 1%). Format: functional.
Test [9] has as its system T84. The test can be described thus: Induction of cell cycle arrest in 24 hrs serum-starved human T84 cells assessed as accumulation at G2-M phase at 2 times antiproliferative IC50 incubated for 24 hrs by propidium iodide staining based flow cytometry (reference value: 18 +/- 1%). Format: functional.
In test [10] the test system is T84. The test can be described thus: Induction of cell cycle arrest in 24 hrs serum-starved human T84 cells assessed as accumulation at G0-G1 phase at 2 times antiproliferative IC50 incubated for 24 hrs by propidium iodide staining based flow cytometry (reference value: 65 +/- 1.1%). The class given is functional.
Test [11] relates to A549. The test can be described thus: Induction of apoptosis in 24 hrs serum-starved human A549 cells assessed as accumulation at subG1 phase at antiproliferative IC50 incubated for 24 hrs by propidium iodide staining based flow cytometry (reference value: 3.5 +/- 1.1%). Format: functional.
The subject of test [12] is MCF7. The test can be described thus: Induction of apoptosis in 24 hrs serum-starved human MCF7 cells assessed as accumulation at subG1 phase at 2 times antiproliferative IC50 incubated for 24 hrs by propidium iodide staining based flow cytometry (reference value: 4 +/- 1.1%). Format: functional.
Test [13] relates to MCF7. The test can be described thus: Induction of apoptosis in 24 hrs serum-starved human MCF7 cells assessed as accumulation at subG1 phase at antiproliferative IC50 incubated for 24 hrs by propidium iodide staining based flow cytometry (reference value: 4 +/- 1.1%). The class given is functional.
Test [14] deals with MCF7. The test can be described thus: Induction of cell cycle arrest in 24 hrs serum-starved human MCF7 cells assessed as accumulation at G2-M phase at antiproliferative IC50 incubated for 24 hrs by propidium iodide staining based flow cytometry (reference value: 28 +/- 0.3%). The class given is functional.
Test [15] relates to T84. The test can be described thus: Induction of cell cycle arrest in 24 hrs serum-starved human T84 cells assessed as accumulation at S phase at 2 times antiproliferative IC50 incubated for 24 hrs by propidium iodide staining based flow cytometry (reference value: 13 +/- 0.6%). The class given is functional.
For test [16], the system named is A549. The test can be described thus: Induction of cell cycle arrest in 24 hrs serum-starved human A549 cells assessed as accumulation at S phase at 2 times antiproliferative IC50 incubated for 24 hrs by propidium iodide staining based flow cytometry (reference value: 12 +/- 0.9%). The class given is functional.
Test [17] deals with T84. The test can be described thus: Induction of cell cycle arrest in 24 hrs serum-starved human T84 cells assessed as accumulation at G0-G1 phase at antiproliferative IC50 incubated for 24 hrs by propidium iodide staining based flow cytometry (reference value: 65 +/- 1.1%). Format: functional.
The subject of test [18] is MCF7. The test can be described thus: Induction of cell cycle arrest in 24 hrs serum-starved human MCF7 cells assessed as accumulation at G0-G1 phase at antiproliferative IC50 incubated for 24 hrs by propidium iodide staining based flow cytometry (reference value: 51 +/- 0.9%). Format: functional.
Test [19] deals with T84. The test can be described thus: Induction of apoptosis in 24 hrs serum-starved human T84 cells assessed as accumulation at subG1 phase at antiproliferative IC50 incubated for 24 hrs by propidium iodide staining based flow cytometry (reference value: 4 +/- 0.3%). Format: functional.
The test system of test [20] is A549. The test can be described thus: Induction of cell cycle arrest in 24 hrs serum-starved human A549 cells assessed as accumulation at G0-G1 phase at 2 times antiproliferative IC50 incubated for 24 hrs by propidium iodide staining based flow cytometry (reference value: 62 +/- 1%). Format: functional.
The test system of test [21] is MCF7. The test can be described thus: Induction of cell cycle arrest in 24 hrs serum-starved human MCF7 cells assessed as accumulation at S phase at 2 times antiproliferative IC50 incubated for 24 hrs by propidium iodide staining based flow cytometry (reference value: 17 +/- 0.8%). Format: functional.
For test [22], the system named is T84. The test can be described thus: Induction of apoptosis in 24 hrs serum-starved human T84 cells assessed as accumulation at subG1 phase at 2 times antiproliferative IC50 incubated for 24 hrs by propidium iodide staining based flow cytometry (reference value: 4 +/- 0.3%). Format: functional.
In test [23] the test system is A549. The test can be described thus: Induction of cell cycle arrest in 24 hrs serum-starved human A549 cells assessed as accumulation at S phase at antiproliferative IC50 incubated for 24 hrs by propidium iodide staining based flow cytometry (reference value: 12 +/- 0.9%). The class given is functional.
The test system of test [24] is MCF7. The test can be described thus: Induction of apoptosis in human MCF7 cells at 2 times antiproliferative IC50 incubated for 6 hrs by fluorescence microscopy based TUNEL DNA fragmentation assay. Format: functional, cell-based.
Test [25] deals with MCF7. The test can be described thus: Antiproliferative activity against human MCF7 cells incubated for 3 days by sulforhodamine B assay. The class given is functional, cell-based. Particulars: MCF7, 72 h. The procedure, abridged:
as §1
Background: The SRB assay estimates cell density from bound dye.

Test [26] has as its system T84. The test can be described thus: Induction of cell cycle arrest in 24 hrs serum-starved human T84 cells assessed as accumulation at S phase at antiproliferative IC50 incubated for 24 hrs by propidium iodide staining based flow cytometry (reference value: 13 +/- 0.6%). Format: functional.
The test system of test [27] is A549. The test can be described thus: Induction of cell cycle arrest in 24 hrs serum-starved human A549 cells assessed as accumulation at G2-M phase at 2 times antiproliferative IC50 incubated for 24 hrs by propidium iodide staining based flow cytometry (reference value: 22 +/- 1.8%). The class given is functional.
The subject of test [28] is A549. The test can be described thus: Induction of cell cycle arrest in 24 hrs serum-starved human A549 cells assessed as accumulation at G2-M phase at antiproliferative IC50 incubated for 24 hrs by propidium iodide staining based flow cytometry (reference value: 22 +/- 1.8%). Format: functional.
For test [29], the system named is MCF7. The test can be described thus: Induction of apoptosis in human MCF7 cells at antiproliferative IC50 incubated for 6 hrs by fluorescence microscopy based TUNEL DNA fragmentation assay. Format: functional, cell-based.
The next test deals with Trypanosoma cruzi. The test can be described thus: Antiparasitic activity against Trypanosoma cruzi. The class given is functional, organism-based.

Turning to `COc1ccc(OC)c2cc3c(cc12)C(=O)C[C@H]1[C@@](C)(CO)CCC[C@]31C`, the Activity is on record as 6.9% with MCF7 [1]; 68% with A549 [2]; 11% in the test with MCF7 [3]; 18% in the test with A549 [5]; 1% in the test with MCF7 [7]; 12% with T84 [8]. For the same molecule, the Activity turned out to be 6.1% in the test on T84 [9]; 76% in the test on T84 [10]; 5.7% in the test on A549 [11]; 91% with MCF7 [12]; 6.6% in the test with MCF7 [13]; 17% with MCF7 [14]. The Activity in the test on T84 [15] is 9.4%; with A549 [16] it was 7.5%; in the test with T84 [17], 68%; with MCF7 [18], 66%; in the test with T84 [19] it was 5.7%; in the test with A549 [20], 67%. The Activity in the test on MCF7 [21] amounted to 0.7%; with T84 [22], 8.2%; in the test with A549 [23] it was 12%; in the test on T84 [26] it was 15%; in the test with A549 [27], 8%; in the test with A549 [28], 14%. In addition, the IC50 with T84 [4] was found to be 42 µM; with A549 [6] it was 21 µM; in the test with MCF7 [25], 33 µM. Besides, the outcome in the test with MCF7 [24] was Active.
On to `C[C@]1(CO)CCC[C@]2(C)c3cc4c(cc3C(=O)C[C@@H]12)C(=O)C=CC4=O`, for which the Activity stood at 24% in the test with MCF7 [1]; 63% in the test on A549 [2]; 9.4% in the test with MCF7 [3]; 8.1% with A549 [5]; 9.7% with MCF7 [7]; 17% in the test with T84 [8]. The Activity came to 15% in the test with T84 [9]; 62% in the test with T84 [10]; 3.9% in the test on A549 [11]; 60% in the test on MCF7 [12]; 34% in the test with MCF7 [13]; 19% in the test on MCF7 [14]. Further, the Activity came out at 17% in the test with T84 [15]; 16% in the test on A549 [16]; 63% in the test with T84 [17]; 37% in the test with MCF7 [18]; 5.6% with T84 [19]; 59% in the test on A549 [20]. Besides, the Activity is recorded as 6.4% with MCF7 [21]; 6.3% in the test on T84 [22]; 14% in the test with A549 [23]; 15% in the test with T84 [26]; 17% in the test with A549 [27]; 20% with A549 [28]. The IC50 in the test with T84 [4] is 8 µM; in the test on A549 [6], 4.1 µM; in the test on MCF7 [25], 6.6 µM. Further, the outcome with MCF7 [29] was Active.
`C[C@]1(CO)CCC[C@]2(C)c3cc4c(cc3C=C[C@@H]12)C(=O)C=CC4=O`: the Activity is reported as 5% in the test with MCF7 [1]; 62% with A549 [2]; 12% with MCF7 [3]; 6.1% in the test on A549 [5]; 1.7% in the test with MCF7 [7]; 18% with T84 [8]. Besides, the Activity was 7.1% in the test with T84 [9]; 71% with T84 [10]; 4% in the test on A549 [11]; 93% with MCF7 [12]; 32% in the test with MCF7 [13]; 17% in the test with MCF7 [14]. Also, the Activity in the test with T84 [15] came out at 9%; in the test on A549 [16], 12%; with T84 [17], 59%; in the test with MCF7 [18] it was 39%; with T84 [19], 6.2%; with A549 [20] it was 67%. The Activity was determined as 0.7% with MCF7 [21]; 14% with T84 [22]; 16% in the test on A549 [23]; 17% in the test with T84 [26]; 15% with A549 [27]; 17% in the test with A549 [28]. The IC50 in the test on T84 [4] came out at 11.5 µM; in the test with A549 [6], 8.3 µM; in the test on MCF7 [25], 7.7 µM. Further, in the test on MCF7 [29], the result was Active.
For the molecule `CC1(C)CCC[C@@]2(C)c3cc4c(cc3CC[C@H]12)C(=O)C=CC4=O` [CYCLOZONARONE], half-maximal inhibition with Trypanosoma cruzi (IC50) was put at 0.7 µM.
